According to article PMC4180501 (Biochimica et biophysica acta, 2012):
Substitutions are numbered along the chain they refer to.

Columns and labels:
GK-W167 (W99R/W257F) [1] = target: T1, GK-W167 (W99R/W257F) (Homo sapiens, UniProt P35557, W257F/W99R); test: DSC thermal denaturation; conditions: W-167 in buffer, 300 mM D-glucose
T1 sequence (P35557 1-465 W99R/W257F): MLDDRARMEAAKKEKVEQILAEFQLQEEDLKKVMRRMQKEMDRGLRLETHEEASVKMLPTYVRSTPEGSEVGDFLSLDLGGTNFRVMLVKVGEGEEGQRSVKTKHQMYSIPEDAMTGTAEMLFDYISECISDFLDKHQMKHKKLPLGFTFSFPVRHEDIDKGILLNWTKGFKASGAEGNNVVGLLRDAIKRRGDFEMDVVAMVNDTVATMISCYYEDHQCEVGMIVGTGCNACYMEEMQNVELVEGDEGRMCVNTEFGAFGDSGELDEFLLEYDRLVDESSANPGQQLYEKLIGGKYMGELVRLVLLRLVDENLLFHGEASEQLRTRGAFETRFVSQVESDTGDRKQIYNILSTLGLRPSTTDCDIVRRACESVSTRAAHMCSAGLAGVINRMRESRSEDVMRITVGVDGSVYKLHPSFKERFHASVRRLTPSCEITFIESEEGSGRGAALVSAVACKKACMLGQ
Procedure, shortened: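 Samples were degassed and scanned by DSC at 0.25 degree/min against a reference holding everything except protein. Tm and calorimetric ΔH were taken by integrating the Cp-vs-temperature thermogram; Cpm is the apparent heat capacity at the maximum.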

GK-WT [2] = target: T2, GK-WT (Homo sapiens, UniProt P35557); test: NADP+-coupled spectrophotometric kinetic assay; format: biochemical; conditions: GK-WT, no GKA
T2 sequence (P35557 1-465): T1 sequence (P35557 1-465 W99R/W257F) with R99W, F257W

GK-W99 (W167F/W257F) [3] = target: T3, GK-W99 (W167F/W257F) (Homo sapiens, UniProt P35557, W167F/W257F); test: NADP+-coupled spectrophotometric kinetic assay; format: biochemical; conditions: W-99, no GKA
T3 sequence (P35557 1-465 W167F/W257F): T1 sequence (P35557 1-465 W99R/W257F) with R99W, W167F
Procedure, shortened: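 Recombinant human β-cell glucokinase single-Trp variant, expressed in E. coli as a GST fusion and sequence-verified. Catalytic parameters came from an NADP+-coupled spectrophotometric assay run with or without 30% glycerol. Hill coefficient and glucose S0.5 were obtained by fitting v/Vmax = [glucose]^H/(K′+[glucose]^H), with […].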

GK-WT [4] = target: T2, GK-WT; test: Urea unfolding/refolding of GK by tryptophan fluorescence; conditions: 20°C, pH 7.3
Procedure, shortened: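 GK-WT unfolding was followed by urea titration in 20 mM PO4, 50 mM KCl, 1 mM EDTA, 1 mM DTT, pH 7.3, 20 °C, ± 20% glycerol, ± 300 mM glucose. I320/I360 was read at 295 nm excitation, and ΔGu(H2O) came from a two-state fit. Reversibility was tested after 30 min in 4 or 8 M urea, then dialysis, by restoration of the spectrum and glucose response.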

GK-W167 (W99R/W257F) [5] = target: T1, GK-W167 (W99R/W257F); test: D-glucose binding by tryptophan fluorescence titration; conditions: W-167, no GKA
GK-W99 (W167F/W257F) [6] = target: T3, GK-W99 (W167F/W257F); test: as above; conditions: W-99, no GKA

Cp^m (GK-W167 (W99R/W257F) [1]): 90.4 kJ/mol/°C
ΔH thermal denaturation (GK-W167 (W99R/W257F) [1]): 97.99 kcal/mol
Tm (GK-W167 (W99R/W257F) [1]; DSC): 53.4 °C
Glucose S0.5 (GK-WT [2]; 30% glycerol): 3.15 mM
nH (Hill coefficient towards glucose) (GK-WT [2]; 30% glycerol): 1.78
Glucose S0.5 (GK-WT [2]; no glycerol): 6.26 mM
nH (Hill coefficient towards glucose) (GK-WT [2]; no glycerol): 1.69
Glucose S0.5 (GK-W99 (W167F/W257F) [3]; 30% glycerol): 6.53 mM
kcat (GK-W99 (W167F/W257F) [3]; 30% glycerol): 6.10 s⁻¹
kcat/S0.5 (GK-W99 (W167F/W257F) [3]; 30% glycerol): 930 M⁻¹ s⁻¹
nH (Hill coefficient towards glucose) (GK-W99 (W167F/W257F) [3]; 30% glycerol): 1.52
Glucose S0.5 (GK-W99 (W167F/W257F) [3]; no glycerol): 21.0 mM
kcat (GK-W99 (W167F/W257F) [3]; no glycerol): 8.47 s⁻¹
kcat/S0.5 (GK-W99 (W167F/W257F) [3]; no glycerol): 400 M⁻¹ s⁻¹
nH (Hill coefficient towards glucose) (GK-W99 (W167F/W257F) [3]; no glycerol): 1.24
ΔGu(H2O) of urea denaturation (GK-WT [4]; GK-WT in 20% glycerol with 300 mM D-glucose): 2.87 kcal/mol
ΔGu(H2O) of urea denaturation (GK-WT [4]; GK-WT in buffer with 300mM D-glucose): 2.48 kcal/mol
Kd (GK-W167 (W99R/W257F) [5]; 20% glycerol): 0.09 mM
Kd (GK-W167 (W99R/W257F) [5]; no glycerol): 0.38 mM
Kd (GK-W99 (W167F/W257F) [6]; 20% glycerol): 4.06 mM
Kd (GK-W99 (W167F/W257F) [6]; no glycerol): 18.8 mM
Compound: OC[C@H]1OC(O)[C@H](O)[C@@H](O)[C@@H]1O (stereo partly drawn) [D-glucose]
